The series has as its system Liver microsome. As to the kind of experiment: Drug level in human liver microsomes treated with 50 uM 1-(1-Oxo-1-{4-[3-(trifluoromethyl)phenyl]piperazin-1-yl}-propan-2-yl)pyrrolidine-2,5-dione assessed as compound formation in presence of NADPH regeneration system pre-incubated at 37 degC for 5 min and measured 2 hrs after post NADPH system addition by UPLC and LC-MS/MS method. Type of series: ADME. In outline: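 The compound was incubated 2 h with human liver microsomes. Metabolites were detected by full-scan chromatogram and identified by LC/MS from their [M+H]+ molecular masses.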
For orientation: Liver microsomes are vesicles of endoplasmic reticulum, rich in cytochrome P450 enzymes.

Molecules are shown by their SMILES.

Take `CC(C(=O)N1C=CN(c2cccc(C(F)(F)F)c2)CC1)N1C(=O)CCC1=O` (centres undefined): the Drug metabolism entry was “metabolite_detected”.
With `O=C(C(CO)N1C(=O)CC(O)C1=O)N1C=CN(c2cccc(C(F)(F)F)c2)CC1` (centres undefined) the entry was “metabolite_detected”; with `O=C(C(CO)N1C(=O)CCC1O)N1CCN(c2cccc(C(F)(F)F)c2)CC1` (centres undefined), “metabolite_detected”; with `CC(C(=O)N1CCN(c2ccc(O)c(C(F)(F)F)c2)CC1)N1C(=O)CCC1=O` (centres undefined), “metabolite_detected”.

Values taken from ChEMBL document CHEMBL3580554, “Design, synthesis, and anticonvulsant activity of new hybrid compounds derived from 2-(2,5-dioxopyrrolidin-1-yl)propanamides and 2-(2,5-dioxopyrrolidin-1-yl)butanamides” (J Med Chem, 2015).
